The full list was thinned out, with hits kept by preference.
TLR4 MyD88 comp = TLR4-MyD88 interaction inhibition in cells. HeLa CL3-4 TLR4/MyD88 BLA complementation, FRET ratio. inhibition, % at 8.4 µM. 200,000 tested, 0.18% active. O00206+Q99836; in the data active = inhibition above about 25%
Target sequence (O00206 whole entry, looked up): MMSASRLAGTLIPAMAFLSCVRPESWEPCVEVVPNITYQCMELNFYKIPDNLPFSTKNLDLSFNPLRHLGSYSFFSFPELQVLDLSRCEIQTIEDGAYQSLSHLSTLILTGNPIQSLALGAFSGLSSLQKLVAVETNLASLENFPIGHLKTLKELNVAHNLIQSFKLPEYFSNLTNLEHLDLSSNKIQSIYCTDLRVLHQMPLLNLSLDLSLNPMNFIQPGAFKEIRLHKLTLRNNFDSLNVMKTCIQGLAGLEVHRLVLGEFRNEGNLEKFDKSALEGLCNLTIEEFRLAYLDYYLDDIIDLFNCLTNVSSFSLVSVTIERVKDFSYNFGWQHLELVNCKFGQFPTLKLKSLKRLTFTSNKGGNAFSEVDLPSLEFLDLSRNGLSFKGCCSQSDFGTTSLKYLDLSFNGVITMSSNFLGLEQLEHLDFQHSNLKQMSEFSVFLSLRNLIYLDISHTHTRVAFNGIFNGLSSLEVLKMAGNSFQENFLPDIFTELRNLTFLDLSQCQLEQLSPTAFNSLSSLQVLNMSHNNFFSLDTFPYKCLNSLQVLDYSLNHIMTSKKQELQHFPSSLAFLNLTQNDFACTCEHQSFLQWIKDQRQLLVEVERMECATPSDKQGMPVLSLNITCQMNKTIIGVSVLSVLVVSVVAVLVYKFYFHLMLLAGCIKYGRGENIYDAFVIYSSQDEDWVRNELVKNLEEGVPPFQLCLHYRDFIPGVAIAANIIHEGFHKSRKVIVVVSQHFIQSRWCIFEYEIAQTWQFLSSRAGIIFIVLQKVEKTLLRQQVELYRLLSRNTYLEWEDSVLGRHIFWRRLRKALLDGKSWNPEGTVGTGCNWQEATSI
Target sequence (Q99836 whole entry, looked up): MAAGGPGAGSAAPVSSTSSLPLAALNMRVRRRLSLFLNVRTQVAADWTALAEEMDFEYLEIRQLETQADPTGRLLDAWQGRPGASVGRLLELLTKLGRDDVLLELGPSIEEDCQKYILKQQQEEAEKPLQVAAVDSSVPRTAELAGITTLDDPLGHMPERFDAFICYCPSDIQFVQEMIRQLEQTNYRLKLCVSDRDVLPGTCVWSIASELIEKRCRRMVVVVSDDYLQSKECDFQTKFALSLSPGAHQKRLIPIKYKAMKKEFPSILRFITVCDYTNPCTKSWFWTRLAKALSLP
XBP1 UPR activ = activators of adaptive arm of unfolded protein response (XBP1); CHO-XBP1 luciferase reporter, IRE1-XBP1 UPR activation, luminescence; percent of tunicamycin response, DMSO as zero; activation, % at 20 µM; 330,000 tested, 0.33% active;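 active = versus positive control, 20 µM dose yields 30% or more activation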
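assay system = CHO-XBP1 luciferase reporter cells | amount = 1000 cells/well | buffer or medium = F12 plus 10% FBS | compound dosing = single point, 20 µM final compound, 1% DMSO | incubation = 16-18 h cell attachment at 37 °C, then 6 h compound exposure | detection = Steady-Glo luminescence read | controls = tunicamycin 10 µg/mL and vehicle-only wells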
NOD2-RIPK2 inh = NOD2-RIPK2 protein interaction inhibition; 360,000 tested, 0.38% active; O43353; AID 624267; inhibition, % at 4.98 µM; CHO BLA complementation NOD2-RIPK2, CCF4 ratio; in the data active = inhibition above about 21%
UPR CHOP act = activators of apoptotic arm of unfolded protein response (CHOP); CHO-CHOP luciferase reporter, UPR activation, luminescence; percent of tunicamycin response over DMSO baseline; activation, % at 10 µM; AID 449763; 330,000 tested, 0.34% active;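 active = at 10 µM dose, activation of 40% or more, normalized to positive control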
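System: CHO-CHOP luciferase reporter cell line; amount: 500 cells/well; buffer or medium: F12 medium containing 10% fetal bovine serum; incubation: 6 h compound exposure at 37 °C after overnight seeding; measured by: luciferase luminescence after 10 min with Steady-Glo reagent; evaluation: % reporter activation, DMSO baseline versus tunicamycin full activation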
TLR9-MyD88 block = TLR9-MyD88 interaction inhibition; Q9NR96+Q99836; AID 504734; inhibition, % at 4.98 µM; CHO BLA complementation TLR9-MyD88, CCF4 FRET ratio; 340,000 tested, 0.21% active;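 active = inhibition above the mean over all tested compounds plus 3 SD, cut at about 21% in these data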
CHOP inhibitor = blocks CHOP induction under ER stress; CHO-K1 CHOP-promoter luciferase, tunicamycin-induced, 15-18 h; inhibition, % at 10 µM; 220,000 tested, 3.8% active; AID 2732;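 active = compounds that reduced the stress-induced luciferase reporter signal by more than about 70% of percent inhibition, limit read from the data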
A number is an active result; . = inactive; / = no result given.

SMILES | TLR4 MyD88 comp | XBP1 UPR activ | NOD2-RIPK2 inh | UPR CHOP act | TLR9-MyD88 block | CHOP inhibitor
O=C(CSc1nnc(C23CC4CC(CC(C4)C2)C3)o1)Nc1ccc(N2CCOCC2)c(Cl)c1 | . | . | . | . | . | 75.6
COc1cc(/C=N/O)ccc1OCc1ccc(Cl)cc1 | . | . | / | . | / | .
Cc1cccc(C)c1NC(=O)C(c1ccccc1OC(F)(F)F)N1CCN(C)CC1 (stereo not drawn) | / | / | . | / | / | /
OC(c1ccc(F)cc1)c1nc(-c2cncnc2)cs1 (stereo not drawn) | / | / | . | / | / | /
CCCc1nc2ccccc2c(C(=O)OCC(=O)Nc2ccc(S(=O)(=O)N3CCOCC3)cc2)c1CC | . | . | . | . | . | .
CCOc1ccc(-c2ccc(/C=C3/C(=N)N4C=CSC4=NC3=O)o2)c([N+](=O)[O-])c1 | . | / | . | / | . | 86
COc1cc(/C=N/O)ccc1OCc1ccc(C(=O)O)cc1 | . | . | . | . | . | 90.5
OCC1(Cc2ccc(Cl)cc2)CCN(Cc2ccc(Oc3ncccn3)cc2)CC1 | . | . | . | . | / | .
O=C(Cc1coc2ccc3ccccc3c12)Nc1nnc(C2CC2)s1 | . | . | . | . | . | .
O=C(/C=C/c1ccc2c(c1)OCO2)NCCS(=O)(=O)N1CCN(c2ccccc2)CC1 | / | / | . | / | . | /
CCc1ccc(NC(=O)CC2C(=O)N(c3ccc(C)cc3)C(=O)N2C2CC2)cc1 (stereo not drawn) | . | . | . | . | . | .
COc1ccc(-c2nnc(SCC(=O)Nc3nc4ccccc4s3)n2C)cc1 | . | . | . | . | . | 93
CC(C)C(OC(=O)c1cccs1)C(=O)NCc1ccco1 (stereo not drawn) | . | . | . | . | . | .
CC(C)(C)C(=O)N(CCN(C(=O)C(C)(C)C)c1ccccc1)c1ccccc1 | . | . | . | . | . | 78
Cc1ccc(N=Nc2c(N)nn3c(N)c(C#N)c(C)nc23)cc1 | . | . | . | . | . | 73
CC1(C)NC(=O)N(CC(=O)OCC(=O)N2CCN(S(=O)(=O)c3ccccc3)CC2)C1=O | / | . | . | . | . | /
C1=C(CCNc2ncnc3c2[nH]c2ccccc23)CCCC1 | . | / | . | / | . | 80
Cc1ccccc1-c1nc(CN2CCC(C(=O)NCCC3=CCCCC3)CC2)c(C)o1 | . | . | . | . | . | 71
COc1ccccc1-c1c(C)nn2c(N3CCN(Cc4ccccc4)CC3)cc(C)nc12 | . | . | . | . | . | 92
O=C(Nc1ccc(-n2ccc(C(F)(F)F)n2)cc1)Nc1cccc(Cl)c1 | / | . | . | . | . | .
COc1ccccc1-c1c(C)nn2c(N3CCCCCC3)cc(C)nc12 | . | . | . | . | . | 90
Cc1ccc(C(=O)O/N=C(\N)c2ccccn2)c(Cl)c1 | / | . | . | . | . | /
Cc1ccc(OCc2nc3ccccc3n2C(C(=O)Nc2c(C)cccc2C)C2CC2)cc1 (stereo not drawn) | / | / | . | / | / | /
CCOC(=O)c1c(N)nn(C(=O)c2ccccc2F)c1-c1ccc(OC)cc1 | . | . | . | . | . | .
CCOc1ccc(-c2nc(N)ncc2-c2ccc(OC)cc2)c(O)c1 | . | . | . | . | . | .
SMILES | TLR4 MyD88 comp | XBP1 UPR activ | NOD2-RIPK2 inh | UPR CHOP act | TLR9-MyD88 block | CHOP inhibitor
C=CCN=C1NN=C(c2cc(C)n(CC=C)c2C)CS1 | . | . | . | . | . | 92.7
CCOC(=O)c1[nH]c(CSc2nnc(-c3ccc(OC)cc3)o2)c(C(=O)OCC)c1C | . | . | . | . | . | 70.1
COc1ccc2cc(C(=O)NCc3ccco3)c(=Nc3ccc(C(=O)O)cc3)oc2c1 | . | . | . | . | . | .
CCSc1nc2sc3c(c2c(=O)[nH]1)CCCC3 | . | . | . | . | . | .
O=C1c2[nH]nc(-c3ccccc3O)c2C(c2cccc(Cl)c2)N1CC1CCCO1 (stereo not drawn) | . | . | . | . | . | .
COc1ccc(-c2cc(C#N)nc(Oc3ccc(Cl)cc3)n2)cc1 | . | . | . | . | . | .
C=C(C)COc1ccc2c(C)c(C)c(=O)oc2c1OCC(=C)C | . | . | . | . | . | .
O=C(O)c1cccc(-n2sc3ccccc3c2=O)c1 | / | . | . | . | . | /
CCCN1C/C(=C/c2cccc([N+](=O)[O-])c2)C(=O)/C(=C/c2cccc([N+](=O)[O-])c2)C1 | . | / | . | / | . | 100
CCOC(=O)c1ccc(NC(=S)NCc2ccc(F)cc2)cc1 | / | . | . | . | . | /
CN(C)S(=O)(=O)c1cccc(-n2sc3ccccc3c2=O)c1 | . | . | . | . | . | 93
Oc1ccc2ccccc2c1C=Nc1ccc(N2CCOCC2)cc1 | . | . | / | . | / | 78
CCOC(=O)c1cc2occc2n1CC(=O)Nc1ccc(OC)cc1OC | . | . | . | . | . | 84
O=c1c(O)c(-c2ccc3c(c2)OCO3)oc2ccccc12 | . | . | . | . | . | 74
COc1ccccc1N1CCN(CCCCOc2cccc3ccccc23)CC1 | . | . | . | . | . | 84
O=C(CCC1CCCC1)N1CCC(N2CCCCCC2)CC1 | . | . | . | . | . | .
O=C(Nc1ccc(Cl)cc1)OC(CN1CCCCC1)C(F)(F)F (stereo not drawn) | . | . | . | . | . | 74
CC(C)(C)n1nnnc1C(c1cccc(C#N)c1)N1CCC(Cc2ccccc2)CC1 (stereo not drawn) | . | . | . | . | . | 80
CCCCN(CCCC)c1nc2ccccc2nc1NS(=O)(=O)c1ccc(NC(C)=O)cc1 | . | . | . | . | . | 88
COCCN=C1NN=C(c2cc(C)n(CC3CCCO3)c2C)CS1 (stereo not drawn) | . | . | . | . | . | .
O=C(Nc1nc2ccccc2s1)C1CCN(S(=O)(=O)c2cc([N+](=O)[O-])ccc2Cl)CC1 | / | . | . | . | . | 82.6
CC(C)NC(=O)NC(=O)CSc1nnc(COc2ccccc2Cl)o1 | . | . | . | . | . | .
CCOC(=O)c1[nH]c2ccccc2c1NC(=O)Nc1ccc(OC)cc1 | . | . | . | . | . | 87
Cc1ccc2nc(-c3cccc(NS(C)(=O)=O)c3)cc(-c3ccccc3)c2c1 | . | . | . | . | . | 85
CC(OC(=O)c1cccc(-n2cnnn2)c1)C(=O)Nc1ccc(F)c(F)c1F (stereo not drawn) | / | / | . | / | . | /
Cc1ccccc1S(=O)(=O)Cc1ccc(C(=O)N2CCN(c3ccccc3F)CC2)o1 | / | . | . | . | . | /
CCCCCc1nc2c(C#N)c(-c3ccc(Cl)cc3)ccn2n1 | . | . | . | . | . | 92
C=CCn1cnc2scc(-c3ccc(C)cc3)c2c1=O | . | . | . | . | . | 75.2
CCCC(=O)CN1C(=O)C2(OCCO2)c2ccccc21 | . | . | . | . | . | .
Cc1cccc(NC(=O)COC(=O)COc2ccc3c(c2)CCC3)c1 | / | . | . | . | . | /

High-throughput results: PubChem BioAssay, several laboratories
